Assay [1] concerns the target T1, Protein S100-B (Rattus norvegicus, UniProt P04631).
T1 sequence (P04631 whole entry): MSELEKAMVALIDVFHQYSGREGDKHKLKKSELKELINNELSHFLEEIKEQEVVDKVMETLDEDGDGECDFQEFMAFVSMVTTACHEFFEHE
In words: Displacement of TAMRA-TRTK12 from recombinant rat calcium loaded S100-B by […] analysis.

The target in assay [2] is T1, Protein S100-B. As to the kind of experiment: Displacement of TAMRA-TRTK12 from recombinant rat calcium loaded S100-B by fluorescence polarization competition assay. In general terms: Polarisation of emitted light reports the rotation of a fluorescent probe.
Assay [3] is described as follows: Growth inhibition of human WM115 cells expressing high levels of S100-B by SYBR Green based fluorescence method. In kind it is functional, cell-based. As to conditions: WM-115.
Assay [4] in a line: Growth inhibition of human WM115 cells expressing low levels of S100-B by SYBR Green based fluorescence method. The format is functional, cell-based. As to conditions: WM-115.
The target of assay [5] is T2, Protein S100-B (Rattus norvegicus) (UniProt P04631).
T2 sequence (whole entry): T1 sequence (P04631 whole entry)
As to the kind of experiment: Displacement of TAMRA-TRTK12 from recombinant rat calcium loaded S100-B at <1 mM by fluorescence polarization competition assay.

The target in assay [6] is T1, Protein S100-B. In words: Binding affinity to recombinant rat calcium loaded S100-B by fluorescence spectrophotometric analysis. A digest of the protocol:
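Competition fluorescence polarization against 10 nM TAMRA-labelled TRTK12 peptide (CapZ residues 265–276) with 1 µM Ca2+-loaded rat S100B. Buffer: 50 mM HEPES pH 7.2, 100 mM KCl, 15 mM NaCl, 10 mM CaCl2, 0.01% Triton X-100, 0.5% DMSO. Compounds titrated from the highest concentration possible. Read at room temperature (ex 544/em 590 nm). KD calculated from the IC50 using the Nikolovska-Coleska equation.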

The target of assay [7] is T1, Protein S100-B. As to the kind of experiment: Binding affinity to recombinant rat calcium loaded S100-B by isothermal titration calorimetry.

The structures appear in SMILES notation. Calls of active or inactive are those of the source. The rule behind the calls is not given here. Some results are limits rather than exact numbers.

With `CNC(=O)NC(=N)c1ccc(OCCCCCCCOc2ccc(C(=N)NC(=O)NC)cc2)cc1`, the dissociation constant Kd at Protein S100-B [1] stood at 89.5 µM. For the same compound, the IC50 on Protein S100-B [2] came out at 982 µM. Further, the EC50 amounted to 131 µM in assay [3] and 146 µM in assay [4].

For the compound `c1cc(C2=NCCN2)ccc1OCCCCCCCCOc1ccc(C2=NCCN2)cc1`, in assay [5], the result was inactive. In addition, the EC50 was found to be 21.8 µM in assay [3] and 24.3 µM in assay [4].

`c1cc(C2=NCCCCN2)ccc1OCCCCCCCOc1ccc(C2=NCCCCN2)cc1`: in assay [5], the outcome was inactive. Also, the EC50 was 7.8 µM in assay [3] and 9.2 µM in assay [4].

For `c1cc(C2=NCCCN2)ccc1OCCCCCCOc1ccc(C2=NCCCN2)cc1`, the outcome in assay [5] was inactive. The results for the EC50 in assay [3] and in assay [4] were 44.1 µM and 42.7 µM, respectively.

Regarding `N=C(N)c1ccc(Oc2ccc(-c3cc4ccc(C(=N)N)cc4[nH]3)cc2)cc1`, on Protein S100-B [1], the equilibrium dissociation constant (Kd) is 6 µM. For the same compound, the IC50 on Protein S100-B [2] was found to be 66.6 µM. Further, the EC50 in assay [3] and in assay [4] was less than 1 µM in each case.

With `c1cc(C2=NCCCCN2)ccc1OCCCCCOc1ccc(C2=NCCCCN2)cc1`, the result in assay [5] was inactive. The half-maximal effective concentration (EC50) is 20 µM in assay [3] and 19 µM in assay [4].

For the compound `N=C(NCCCCCCCN)c1ccc(OCCCCCCCOc2ccc(C(=N)NCCCCCCCN)cc2)cc1`, at Protein S100-B [1], the dissociation constant (Kd) was 0.5 µM. Besides, on Protein S100-B [2], the IC50 amounted to 6.7 µM. The EC50 turned out to be 24.3 µM in assay [3] and 25.4 µM in assay [4].

As for `N=C(N)c1ccc(OCCCCCCCCOc2ccc(C(=N)N)cc2)cc1`, the EC50 came out at 245 µM in assay [3] and 234 µM in assay [4].

Take `N=C(N)c1ccc(OCCCCCCCOc2ccc(C(=N)N)cc2)cc1` [HEPTAMIDINE]: the EC50 came out at 11.5 µM in assay [3] and 25.6 µM in assay [4].

In the case of `N=C(N)c1ccc(OCCCN(CCCOc2ccc(C(=N)N)cc2)Cc2ccccc2)cc1`, the EC50 is 51.8 µM in assay [3] and 41 µM in assay [4].

Turning to `c1cc(C2=NCCCN2)ccc1OCCCCCOc1ccc(C2=NCCCN2)cc1`, in assay [5], the result was inactive. The EC50 in assay [3] came to 203 µM; in assay [4] it was 284 µM.

For `N=C(NC(=O)Nc1ccccc1)c1ccc(OCCCCCCCOc2ccc(C(=N)NC(=O)Nc3ccccc3)cc2)cc1`, the half-maximal effective concentration (EC50) in assay [3] turned out to be 0.4 µM; in assay [4], 0.5 µM.

Turning to `N=C(N)c1ccc(OCCCCCOc2ccc(C(=N)N)cc2)cc1` [PENTAMIDINE], the values for the Kd at Protein S100-B [6] and on Protein S100-B [7] were 44 µM and 50 µM, respectively. Besides, the EC50 in assay [3] amounted to 16.3 µM; in assay [4], 16.7 µM.

As for `c1cc(C2=NCCCN2)ccc1OCCCCCCCOc1ccc(C2=NCCCN2)cc1`, the result in assay [5] was inactive. Besides, the results for the concentration for a half-maximal effect (EC50) in assay [3] and in assay [4] were 612 µM and 289 µM, respectively.

For `N=C(NCCCCCN)c1ccc(OCCCCCOc2ccc(C(=N)NCCCCCN)cc2)cc1`, the Kd at Protein S100-B [1] is 4.6 µM. On Protein S100-B [2], the half-maximal inhibitory concentration (IC50) was 51.1 µM.

Take `CCCN(CCCOc1ccc(C(=N)N)cc1)CCCOc1ccc(C(=N)N)cc1`: the EC50 came out at 864 µM in assay [3] and 500 µM in assay [4].

On to `c1cc(C2=NCCN2)ccc1OCCCCCCCOc1ccc(C2=NCCN2)cc1`, for which the outcome in assay [5] was inactive. For the same compound, the Kd at Protein S100-B [1] was 203 µM. Also, the concentration giving a half-maximal response (EC50) in assay [3] was found to be 32.2 µM; in assay [4], 21.2 µM.

`c1cc(C2=NCCCCN2)ccc1OCCCCCCOc1ccc(C2=NCCCCN2)cc1`: the result in assay [5] was inactive. The values for the half-maximal effective concentration (EC50) in assay [3] and in assay [4] were 264 µM and 301 µM, respectively.

With `N=C(NCCCCCCCN)c1ccc(OCCCCCCCCOc2ccc(C(=N)NCCCCCCCN)cc2)cc1`, the dissociation constant Kd on Protein S100-B [1] came to 1.6 µM. The half-inhibitory concentration (IC50) on Protein S100-B [2] is 18.3 µM. Moreover, the EC50 stood at 46.3 µM in assay [3] and 45.8 µM in assay [4].

Regarding `c1cc(C2=NCCN2)ccc1OCCCCCCOc1ccc(C2=NCCN2)cc1`, the outcome in assay [5] was inactive. Besides, the EC50 in assay [3] turned out to be 52 µM; in assay [4] it was 34.5 µM.

For the compound `c1cc(C2=NCCCN2)ccc1OCCCCCCCCOc1ccc(C2=NCCCN2)cc1`, in assay [5], the result was inactive. Besides, the concentration for a half-maximal effect (EC50) in assay [3] was 24.8 µM; in assay [4] it was 37.9 µM.

As for `c1cc(C2=NCCN2)ccc1OCCCCCOc1ccc(C2=NCCN2)cc1`, the outcome in assay [5] was inactive. In addition, the figures for the EC50 in assay [3] and in assay [4] were 56.2 µM and 38.9 µM, respectively.

In the case of `c1cc(C2=NCCCCN2)ccc1OCCCCCCCCOc1ccc(C2=NCCCCN2)cc1`, the result in assay [5] was inactive. For the same compound, the EC50 in assay [3] stood at 5.4 µM; in assay [4], 4.8 µM.

As usually defined, the Kd is the equilibrium constant for the complex coming apart. The term IC50 denotes the concentration that gives 50% inhibition. As a reminder, the EC50 is the concentration at which the effect is half-maximal. A higher EC50 goes with a need for much substance.

Source of the values: ChEMBL document CHEMBL3763147, “Small Molecule Inhibitors of Ca(2+)-S100B Reveal Two Protein Conformations” (J Med Chem, 2016).
